Laboratory results published in ChEMBL document CHEMBL1125100, “New quinolone antibacterial agents. Synthesis and biological activity of 7-(3,3- or 3,4-disubstituted-1-pyrrolidinyl)quinoline-3-carboxylic acids” (1990).
In brackets after ≈: the same amount, converted by molar mass.

How the values were obtained:
Assay type in all cases: functional
[1] = tested on: Escherichia coli; assay: Antibacterial activity was determined against Gram-negative Escherichia coli Vogel bacteria
Outline: (§1)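 MICs, in micrograms per milliliter, were determined by standard microtitration (microdilution) techniques against each listed Gram-negative and Gram-positive strain.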

[2] = tested on: Enterobacter cloacae; assay: Antibacterial activity was determined against Gram-negative Enterobacter cloacae HA2646 bacteria; outline: as §1
[3] = tested on: Escherichia coli; assay: Antibacterial activity was determined against Gram-negative Escherichia coli H560 bacteria; outline: as §1
[4] = tested on: Escherichia coli; assay: Protective dose against Escherichia coli H560 bacteria; details: read-out: PD50
Outline: (§2)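 Acute lethal systemic infection model in female Charles River CD-1 mice. The value is the median protective dose (PD50, mg/kg), defined as the dose needed to protect 50% of mice from the lethal infection.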

[5] = tested on: Escherichia coli; assay: Gyrase-drug induced cleavage against Escherichia coli
Outline: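 Compounds were tested for induction of DNA gyrase-mediated cleavage. The value is the minimum drug concentration giving linear DNA at an intensity matching that produced by oxolinic acid at 10 μg/mL.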

[6] = tested on: Klebsiella pneumoniae; assay: Antibacterial activity was determined against Gram-negative Klebsiella pneumoniae MGH-2 bacteria; outline: as §1
[7] = tested on: Providencia rettgeri; assay: Antibacterial activity was determined against Gram-negative Providencia rettgeri H1771 bacteria; outline: as §1
[8] = tested on: Pseudomonas aeruginosa; assay: Antibacterial activity was determined against Gram-negative Pseudomonas aeruginosa UI-18 bacteria; outline: as §1
[9] = tested on: Staphylococcus aureus; assay: Antibacterial activity was determined against Gram-positive Staphylococcus aureus H228 bacteria; details: in the assay text read “Gram-positive” for “Gram-negative”; outline: as §1
[10] = tested on: Staphylococcus aureus; assay: Antibacterial activity was determined against Gram-positive Staphylococcus aureus UC-76 bacteria; details: in the assay text read “Gram-positive” for “Gram-negative”; outline: as §1
[11] = tested on: Streptococcus pneumoniae; assay: Protective dose against Streptococcus pneumoniae bacteria; details: read-out: PD50; outline: as §2
[12] = tested on: Streptococcus pneumoniae; assay: Antibacterial activity was determined against Gram-positive Streptococcus pneumoniae SV-1 bacteria; outline: as §1
[13] = tested on: Streptococcus pyogenes; assay: Antibacterial activity was determined against Gram-positive Streptococcus pyogenes C203 bacteria; outline: as §1
[14] = tested on: Streptococcus pyogenes; assay: Protective dose against Streptococcus pyogenes bacteria; details: read-out: PD50; outline: as §2
[15] = tested on: Enterococcus faecalis; assay: Antibacterial activity was determined against Gram-positive Streptococcus faecalis MGH-2 bacteria; outline: as §1
[16] = tested on: Streptococcus pneumoniae; assay: Protective dose against Streptococcus pneumonia bacteria; details: read-out: PD50; outline: as §2

Structure (SMILES): NCC1CN(c2c(F)cc3c(=O)c(C(=O)O)cn(C4CC4)c3c2F)CC1c1ccccc1 (stereo not drawn)
- MIC [1]: 0.1 mg/L (≈ 0.228 µM)
- MIC [2]: 0.2 mg/L (≈ 0.455 µM)
- MIC [3]: 0.013 mg/L (≈ 0.0296 µM)
- ED50 [4]: 27 mg/kg
- MEC [5]: 2.62 µg/mL
- MIC [6]: 0.1 mg/L (≈ 0.228 µM)
- MIC [7]: 0.4 mg/L (≈ 0.91 µM)
- MIC [8]: 1.6 mg/L (≈ 3.64 µM)
- MIC [9]: 0.013 mg/L (≈ 0.0296 µM)
- MIC [10]: 0.006 mg/L (≈ 0.0137 µM)
- ED50 [11]: 25 mg/kg
- MIC [12]: 0.006 mg/L (≈ 0.0137 µM)
- MIC [13]: 0.013 mg/L (≈ 0.0296 µM)
- ED50 [14]: 11 mg/kg
- MIC [15]: 0.013 mg/L (≈ 0.0296 µM)

Structure (SMILES): NCC1CCN(c2c(F)cc3c(=O)c(C(=O)O)cn(C4CC4)c3c2F)C1 (stereo not drawn)
- MIC [1]: 0.025 mg/L (≈ 0.0688 µM)
- MIC [2]: 0.05 mg/L (≈ 0.138 µM)
- MIC [3]: 0.006 mg/L (≈ 0.0165 µM)
- ED50 [4]: 6 mg/kg
- MEC [5]: 0.25 µg/mL
- MIC [6]: 0.05 mg/L (≈ 0.138 µM)
- MIC [7]: 0.1 mg/L (≈ 0.275 µM)
- MIC [8]: 0.2 mg/L (≈ 0.55 µM)
- MIC [9]: 0.025 mg/L (≈ 0.0688 µM)
- MIC [10]: 0.003 mg/L (≈ 0.00826 µM)
- ED50 [16]: 10 mg/kg
- MIC [12]: 0.006 mg/L (≈ 0.0165 µM)
- MIC [13]: 0.013 mg/L (≈ 0.0358 µM)
- ED50 [14]: 4 mg/kg
- MIC [15]: 0.025 mg/L (≈ 0.0688 µM)

Structure (SMILES): NC1CCN(c2c(F)cc3c(=O)c(C(=O)O)cn(C4CC4)c3c2F)C1 (stereo not drawn)
- MIC [1]: 0.013 mg/L (≈ 0.0372 µM)
- MIC [2]: 0.025 mg/L (≈ 0.0716 µM)
- MIC [3]: 0.006 mg/L (≈ 0.0172 µM)
- ED50 [4]: 1 mg/kg
- MEC [5]: 0.1 µg/mL
- MIC [6]: 0.025 mg/L (≈ 0.0716 µM)
- MIC [7]: 0.05 mg/L (≈ 0.143 µM)
- MIC [8]: 0.1 mg/L (≈ 0.286 µM)
- MIC [9]: 0.05 mg/L (≈ 0.143 µM)
- MIC [10]: 0.025 mg/L (≈ 0.0716 µM)
- ED50 [16]: 15 mg/kg
- MIC [12]: 0.05 mg/L (≈ 0.143 µM)
- MIC [13]: 0.05 mg/L (≈ 0.143 µM)
- ED50 [14]: 7.5 mg/kg
- MIC [15]: 0.05 mg/L (≈ 0.143 µM)

Structure (SMILES): NCC1(c2ccccc2)CCN(c2c(F)cc3c(=O)c(C(=O)O)cn(C4CC4)c3c2F)C1 (stereo not drawn)
- MIC [1]: 0.05 mg/L (≈ 0.114 µM)
- MIC [2]: 0.05 mg/L (≈ 0.114 µM)
- MIC [3]: 0.013 mg/L (≈ 0.0296 µM)
- ED50 [4]: 14 mg/kg
- MEC [5]: 2.62 µg/mL
- MIC [6]: 0.1 mg/L (≈ 0.228 µM)
- MIC [7]: 0.2 mg/L (≈ 0.455 µM)
- MIC [8]: 0.8 mg/L (≈ 1.82 µM)
- MIC [9]: 0.025 mg/L (≈ 0.0569 µM)
- MIC [10]: 0.013 mg/L (≈ 0.0296 µM)
- MIC [12]: 0.013 mg/L (≈ 0.0296 µM)
- MIC [13]: 0.05 mg/L (≈ 0.114 µM)
- ED50 [14]: 21 mg/kg
- MIC [15]: 0.05 mg/L (≈ 0.114 µM)

Structure (SMILES): CN(C)CC1(c2ccccc2)CCN(c2c(F)cc3c(=O)c(C(=O)O)cn(C4CC4)c3c2F)C1 (stereo not drawn)
- MIC [1]: 0.05 mg/L (≈ 0.107 µM)
- MIC [2]: 0.05 mg/L (≈ 0.107 µM)
- MIC [3]: 0.013 mg/L (≈ 0.0278 µM)
- ED50 [4]: 50 mg/kg
- MEC [5]: 2.62 µg/mL
- MIC [6]: 0.1 mg/L (≈ 0.214 µM)
- MIC [7]: 0.1 mg/L (≈ 0.214 µM)
- MIC [8]: 0.4 mg/L (≈ 0.856 µM)
- MIC [9]: 0.05 mg/L (≈ 0.107 µM)
- MIC [10]: 0.05 mg/L (≈ 0.107 µM)
- MIC [12]: 0.006 mg/L (≈ 0.0128 µM)
- MIC [13]: 0.025 mg/L (≈ 0.0535 µM)
- MIC [15]: 0.05 mg/L (≈ 0.107 µM)

Structure (SMILES): NC1(c2ccccc2)CCN(c2c(F)cc3c(=O)c(C(=O)O)cn(C4CC4)c3c2F)C1 (stereo not drawn)
- MIC [1]: 0.025 mg/L (≈ 0.0588 µM)
- MIC [2]: 0.006 mg/L (≈ 0.0141 µM)
- MIC [3]: 0.013 mg/L (≈ 0.0306 µM)
- ED50 [4]: 12 mg/kg
- MEC [5]: 0.55 µg/mL
- MIC [6]: 0.05 mg/L (≈ 0.118 µM)
- MIC [7]: 0.05 mg/L (≈ 0.118 µM)
- MIC [8]: 0.2 mg/L (≈ 0.47 µM)
- MIC [9]: 0.013 mg/L (≈ 0.0306 µM)
- MIC [10]: 0.006 mg/L (≈ 0.0141 µM)
- MIC [12]: 0.013 mg/L (≈ 0.0306 µM)
- MIC [13]: 0.05 mg/L (≈ 0.118 µM)
- ED50 [14]: 12 mg/kg
- MIC [15]: 0.05 mg/L (≈ 0.118 µM)

Structure (SMILES): CCNCC1(c2ccccc2)CCN(c2c(F)cc3c(=O)c(C(=O)O)cn(C4CC4)c3c2F)C1 (stereo not drawn)
- MIC [1]: 0.4 mg/L (≈ 0.856 µM)
- MIC [2]: 0.8 mg/L (≈ 1.71 µM)
- MIC [3]: 0.1 mg/L (≈ 0.214 µM)
- ED50 [4]: 37 mg/kg
- MEC [5]: 2.62 µg/mL
- MIC [6]: 0.8 mg/L (≈ 1.71 µM)
- MIC [7]: 1.6 mg/L (≈ 3.42 µM)
- MIC [8]: 3.1 mg/L (≈ 6.63 µM)
- MIC [9]: 0.1 mg/L (≈ 0.214 µM)
- MIC [10]: 0.05 mg/L (≈ 0.107 µM)
- MIC [12]: 0.025 mg/L (≈ 0.0535 µM)
- MIC [13]: 0.1 mg/L (≈ 0.214 µM)
- MIC [15]: 0.2 mg/L (≈ 0.428 µM)

Structure (SMILES): NC1CN(c2c(F)cc3c(=O)c(C(=O)O)cn(C4CC4)c3c2F)CC1c1ccccc1 (stereo not drawn)
- MIC [1]: 0.1 mg/L (≈ 0.235 µM)
- MIC [2]: 0.2 mg/L (≈ 0.47 µM)
- MIC [3]: 0.025 mg/L (≈ 0.0588 µM)
- MEC [5]: 2.75 µg/mL
- MIC [6]: 0.2 mg/L (≈ 0.47 µM)
- MIC [7]: 0.4 mg/L (≈ 0.94 µM)
- MIC [8]: 1.6 mg/L (≈ 3.76 µM)
- MIC [9]: 0.05 mg/L (≈ 0.118 µM)
- MIC [10]: 0.025 mg/L (≈ 0.0588 µM)
- MIC [12]: 0.1 mg/L (≈ 0.235 µM)
- MIC [13]: 0.1 mg/L (≈ 0.235 µM)
- MIC [15]: 0.1 mg/L (≈ 0.235 µM)

Structure (SMILES): CC1(CN)CCN(c2c(F)cc3c(=O)c(C(=O)O)cn(C4CC4)c3c2F)C1 (stereo not drawn)
- MIC [1]: 0.05 mg/L (≈ 0.132 µM)
- MIC [2]: 0.025 mg/L (≈ 0.0662 µM)
- MIC [3]: 0.013 mg/L (≈ 0.0344 µM)
- ED50 [4]: 2.1 mg/kg
- MEC [5]: 2.62 µg/mL
- MIC [6]: 0.1 mg/L (≈ 0.265 µM)
- MIC [7]: 0.2 mg/L (≈ 0.53 µM)
- MIC [8]: 0.4 mg/L (≈ 1.06 µM)
- MIC [9]: 0.013 mg/L (≈ 0.0344 µM)
- MIC [10]: 0.003 mg/L (≈ 0.00795 µM)
- ED50 [16]: 5 mg/kg
- MIC [12]: 0.006 mg/L (≈ 0.0159 µM)
- MIC [13]: 0.025 mg/L (≈ 0.0662 µM)
- ED50 [14]: 9 mg/kg
- MIC [15]: 0.013 mg/L (≈ 0.0344 µM)

Structure (SMILES): CC1(N)CCN(c2c(F)cc3c(=O)c(C(=O)O)cn(C4CC4)c3c2F)C1 (stereo not drawn)
- MIC [1]: 0.2 mg/L (≈ 0.55 µM)
- MIC [2]: 0.2 mg/L (≈ 0.55 µM)
- MIC [3]: 0.2 mg/L (≈ 0.55 µM)
- MEC [5]: 0.8 µg/mL
- MIC [6]: 0.4 mg/L (≈ 1.1 µM)
- MIC [7]: 0.8 mg/L (≈ 2.2 µM)
- MIC [8]: 3.1 mg/L (≈ 8.53 µM)
- MIC [9]: 0.8 mg/L (≈ 2.2 µM)
- MIC [10]: 0.2 mg/L (≈ 0.55 µM)
- MIC [12]: 0.8 mg/L (≈ 2.2 µM)
- MIC [13]: 0.8 mg/L (≈ 2.2 µM)
- MIC [15]: 1.6 mg/L (≈ 4.4 µM)
